Data set [1] in a line: Half life in Sprague-Dawley rat at 2 mg/kg, iv. The data set is classed as ADME, organism-based. Further details: dose 2 mg/kg, route intravenous. Conditions: in vivo.
In data set [2] the test system is Human immunodeficiency virus. As to the kind of experiment: Antiviral activity against wild type HIV H9-3B infected in human MT2 cells assessed as inhibition of viral replication measuring p24 level after 3 days in presence of 50% normal human serum. Conditions: Human immunodeficiency virus 1, H9-3B, 72 h, read-out: CIC95. It is filed as functional. The procedure, abridged: (§1)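 Multiple-cycle spread assay in MT2 cells with wild-type H9IIIB virus. Cells were infected overnight at moi ≈ 0.01 without compound, washed, then cultured 3 days across varying compound concentrations in RPMI 1640 with 10% FBS or 50% NHS. p24 was measured in supernatants. CIC95 is the lowest concentration inhibiting replication ≥95%, as the geometric mean of ≥2 determinations.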

Data set [3] relates to Human immunodeficiency virus. Nature of the data set: Antiviral activity against HIV with reverse transcriptase K103N mutant infected in human MT2 cells assessed as inhibition of viral replication measuring p24 level after 3 days in presence of 10% fetal bovine serum. The data set is classed as functional. Particulars: Human immunodeficiency virus 1, MT2, Serum, 72 h; read-out: CIC95. The essentials: (§2)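 Multiple-cycle replication (Spread) assay in MT2 cells with H9IIIB-background mutant virus. Cells were infected overnight at moi ≈ 0.01 without compound, washed, then cultured 3 days across a range of compound concentrations in medium with 10% FBS. p24 was measured in supernatants. CIC95 is the lowest concentration inhibiting replication by ≥95%, reported as the geometric mean of ≥2 determinations.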

In data set [4] the test system is Human immunodeficiency virus. As to the kind of experiment: Antiviral activity against HIV with reverse transcriptase K103N/Y181C double mutant infected in human MT2 cells assessed as inhibition of viral replication measuring p24 level after 3 days in presence of 10% fetal bovine serum. It is filed as functional. Conditions: Human immunodeficiency virus 1, MT2, Serum, 72 h; read-out: CIC95. The procedure, abridged:
as §2

The nature of data set [5]: Volume of distribution in Sprague-Dawley rat at 2 mg/kg, iv. It is filed as ADME, organism-based. Set-up: dose 2 mg/kg, route intravenous. Conditions: in vivo.
Data set [6] has as its system Human immunodeficiency virus. As to the kind of experiment: Antiviral activity against HIV with reverse transcriptase Y181C mutant infected in human MT2 cells assessed as inhibition of viral replication measuring p24 level after 3 days in presence of 10% fetal bovine serum. The data set is classed as functional. Conditions: Human immunodeficiency virus 1, MT2, Serum, 72 h; read-out: CIC95. The essentials:
as §2

Data set [7] can be described thus: Clearance in Sprague-Dawley rat at 2 mg/kg, iv. The data set is classed as ADME, organism-based. Further details: dose 2 mg/kg, route intravenous. Conditions: in vivo.
In data set [8] the test system is Rattus norvegicus. Nature of the data set: AUC in Sprague-Dawley rat at 2 mg/kg, iv. Further details: dose 2 mg/kg, route intravenous. The data set is classed as ADME, organism-based, Plasma. Particulars: in vivo.
The subject of data set [9] is Human immunodeficiency virus. Nature of the data set: Antiviral activity against wild type HIV H9-3B infected in human MT2 cells assessed as inhibition of viral replication measuring p24 level after 3 days in presence of 10% fetal bovine serum. It is filed as functional. Particulars: Human immunodeficiency virus 1, MT2, Serum; read-out: CIC95. The essentials: as §1

Data set [10] addresses Human immunodeficiency virus type 1 reverse transcriptase (Human immunodeficiency virus 1, UniProt Q72547, K103N). As to the kind of experiment: Inhibition of RNA-dependent DNA polymerase activity of recombinant HIV reverse transcriptase K103N mutant assessed as BrdU incorporation by standard ECL assay. (Dividing cells build labelled thymidine or BrdU into new DNA.)
Data set [11] is described as follows: Inhibition of RNA-dependent DNA polymerase activity of wild type HIV reverse transcriptase assessed as BrdU incorporation by standard ECL assay. Further details: species or system Human immunodeficiency virus. The essentials: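 Purified recombinant wild-type RT polymerase activity was measured using a 500-nt heteropolymeric RNA template and a biotinylated DNA primer. BrdU incorporation was detected with a ruthenylated anti-BrdU antibody by electrochemiluminescence. Ki is the geometric mean of at least two determinations, each within 25% of the mean.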

A word on the half-life: it is how long it takes for the measured level to halve. As a reminder, the Vd is the apparent volume that relates the amount in the body to the concentration in plasma or blood. High values mean extensive tissue distribution, low ones confinement near the circulation. Broadly, the clearance is a measure of how efficiently the substance is removed, as volume per time. Read a low clearance as a low capacity for elimination. As a reminder, the Ki is a measure of affinity in units of concentration, obtained from inhibition or displacement.

Compound `N#Cc1cc(Cl)cc(Oc2cc(OCc3n[nH]c4ncccc34)cc(Cl)c2Cl)c1` showed a half-life in data set [1] of 9.4 h. Also, the IC95 in data set [2] was found to be 103 nM; in data set [3], 34 nM; in data set [4], 277 nM; in data set [6], 31 nM; in [9] it was 18 nM. Besides, the Vd in [5] turned out to be 1.8 L/kg. For the same compound, the clearance in data set [7] turned out to be 5.5 mL/min/kg. Besides, the AUC in data set [8] was found to be 3.5 µM. The inhibition constant (Ki) in data set [10] was 4.6 nM; in [11], 2.7 nM.
Turning to `N#Cc1cc(Cl)cc(Oc2cc(OCc3noc4nc(C5=NCCN5)ccc34)ccc2Cl)c1`, the IC95 in [2], in data set [3] and in [9] was 309 nM in each case. Besides, the Ki turned out to be 6.3 nM in data set [10] and 2.3 nM in data set [11].
In the case of `N#Cc1cc(Cl)cc(Oc2cc(F)cc(OCc3n[nH]c4nc(N)ccc34)c2)c1`, the IC95 in [2] is 103 nM; in [3] it was 309 nM; in [9], less than 3.8 nM. The Ki in [10] is 3.3 nM; in data set [11], 2 nM.
As for `N#Cc1cc(Cl)cc(Oc2ccc(F)c(OCc3n[nH]c4ncccc34)c2)c1`, the IC95 was greater than 8300 nM in [2], greater than 8300 nM in data set [3] and 3770 nM in data set [9]. Moreover, the inhibition constant Ki in data set [10] came to 350 nM; in data set [11], 47 nM.
Consider `N#Cc1cc(Cl)cc(Oc2cc(F)c(Cl)c(OCc3n[nH]c4ncccc34)c2)c1`, for which the IC95 worked out at 103 nM in [2]; 11 nM in [3]; 93 nM in data set [4]; 31 nM in data set [6]; 11 nM in [9]. For the same compound, the Ki in data set [10] is 0.8 nM; in [11], 5.2 nM.
In data set [1], `N#Cc1cc(Cl)cc(Oc2cc(OCc3noc4nc(N)ccc34)cc(F)c2Cl)c1` gave a half-life of 1.9 h. Further, the IC95 in [2] came out at 103 nM; in data set [3], 103 nM; in [4] it was 833 nM; in data set [6] it was 31 nM; in [9], 11 nM. In addition, the Vd in data set [5] was found to be 5.1 L/kg. In [7], this compound registered a clearance of 44.9 mL/min/kg. The AUC in data set [8] came to 0.4 µM. The Ki is 0.8 nM in data set [10] and 0.2 nM in data set [11].
With `N#Cc1cc(Cl)cc(Oc2cc(F)c(Cl)c(OCc3n[nH]c4nc(N)ccc34)c2)c1`, the IC95 is greater than 8330 nM in [2], greater than 8330 nM in data set [3] and 2780 nM in data set [9]. Besides, the figures for the Ki in data set [10] and in data set [11] were greater than 910 nM and 120 nM, respectively.
For `N#Cc1cc(Cl)cc(Oc2cc(OCc3noc4nc(N5CCOCC5)ccc34)ccc2Cl)c1`, the results for the IC95 in data set [2], in [3] and in [9] were 956 nM, 926 nM and 103 nM, respectively. For the same compound, the inhibition constant Ki in data set [10] was 8.6 nM; in data set [11], 1.8 nM.
`N#Cc1cc(Cl)cc(Oc2cc(OCc3noc4nc(-n5ccnc5)ccc34)ccc2Cl)c1` had a half-life in data set [1] of 1.7 h. Besides, the IC95 in data set [2] was found to be 309 nM; in data set [3], 103 nM; in data set [4], 833 nM; in [6] it was 278 nM; in data set [9], 33 nM. The compound further had a Vd in data set [5] of 2.2 L/kg. This compound also had a clearance in data set [7] of 26.9 mL/min/kg. Also, the AUC in data set [8] turned out to be 0.7 µM. Besides, the Ki in data set [10] was 0.8 nM; in [11] it was 0.2 nM.
In data set [1], `CNc1ccc2c(COc3ccc(Cl)c(Oc4cc(Cl)cc(C#N)c4)c3)noc2n1` had a half-life of 2 h. In addition, the figures for the IC95 in data set [2], in [3] and in data set [9] were 103 nM, 309 nM and 103 nM, respectively. In data set [5], the Vd stood at 2 L/kg. This compound also had a clearance in data set [7] of 24.6 mL/min/kg. The AUC in data set [8] amounted to 0.8 µM. Also, the Ki in data set [10] is 0.9 nM; in data set [11], 0.3 nM.
In the case of `CN(C)c1ccc2c(COc3ccc(Cl)c(Oc4cc(Cl)cc(C#N)c4)c3)noc2n1`, the IC95 was determined as 309 nM in [2], 309 nM in data set [3] and 103 nM in data set [9]. Moreover, the Ki in data set [10] is 0.9 nM; in data set [11], 0.3 nM.
Take `N#Cc1cc(Cl)cc(Oc2cc(OCc3noc4nc(N5CCCCC5)ccc34)ccc2Cl)c1`: the IC95 in data set [3], in data set [6] and in data set [9] was greater than 8330 nM throughout. The Ki in [10] came out at 7.2 nM; in [11], 2.2 nM.
In the case of `Cc1cc(OCc2n[nH]c3ncccc23)cc(Oc2cc(Cl)cc(C#N)c2)c1Cl`, the IC95 amounted to 103 nM in data set [2]; 103 nM in data set [3]; 278 nM in data set [4]; 31 nM in [6]; 11 nM in [9]. Further, the inhibition constant (Ki) came to 1.9 nM in data set [10] and 0.4 nM in data set [11].
`N#Cc1cc(Cl)cc(Oc2cc(OCc3noc4nc(N5CCNCC5)ccc34)ccc2Cl)c1`: the IC95 in [2] stood at 309 nM; in data set [3], 103 nM; in data set [4], 833 nM; in data set [6], 833 nM; in data set [9], 33 nM. Further, the Ki turned out to be 3 nM in [10] and 1.7 nM in data set [11].
In data set [1], `N#Cc1cc(Cl)cc(Oc2cc(OCc3noc4nc(N)ccc34)ccc2Cl)c1` showed a half-life of 5.8 h. Also, the IC95 in data set [2] is 34 nM; in data set [3] it was 34 nM; in data set [4] it was 278 nM; in data set [6] it was 93 nM; in data set [9], 11 nM. Moreover, the Vd in data set [5] amounted to 44.7 L/kg. In addition, in [7], the clearance came to 93.4 mL/min/kg. Moreover, the AUC in data set [8] was 0.8 µM. Moreover, the Ki in data set [10] is 0.4 nM; in data set [11] it was 0.3 nM.
As to `N#Cc1cc(Cl)cc(Oc2cc(OCc3noc4ncccc34)ccc2Cl)c1`, the IC95 in data set [2] was determined as 103 nM; in [3], 103 nM; in data set [4], 278 nM; in data set [6], 93 nM; in [9], 19 nM. In addition, the Ki in data set [10] was 2.1 nM; in [11], 1.6 nM.
On to `N#Cc1cc(Cl)cc(Oc2cc(OCc3n[nH]c4ncccc34)cc(F)c2Cl)c1`, for which the IC95 in [2] was 59 nM; in data set [3], 11 nM; in data set [4], 93 nM; in data set [6] it was 31 nM; in [9] it was 16 nM. The Ki was 0.9 nM in data set [10] and 0.5 nM in data set [11].
For `N#Cc1cc(Cl)cc(Oc2ccc(Cl)c(OCc3n[nH]c4ncccc34)c2)c1`, the IC95 in [2], in data set [3] and in data set [9] was greater than 8300 nM in each case. In addition, the Ki turned out to be 140 nM in data set [10] and 17 nM in data set [11].

Source of the values: ChEMBL document CHEMBL1156144, “Biaryl ethers as novel non-nucleoside reverse transcriptase inhibitors with improved potency against key mutant viruses” (J Med Chem, 2009).
